In ChEMBL document CHEMBL1641482, “Synthetic analogs of daidzein, having more potent osteoblast stimulating effect” (2011):
The source made the active and inactive calls. The calls are words filed in the database; no cut-off is given here.

Experiments:
Osteoblast [1] = assay: Induction of osteogenesis in Sprague-Dawley rat calvarial osteoblasts assessed as increase in osteoblast differentiation-associated ALP level at 1 pM to 10 nM after 48 hrs; format: functional, cell-based
Outline: (§1)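 Primary rat calvarial osteoblasts were seeded at 2 × 10³ cells per well and exposed to compounds from 1.0 pM to 10.0 nM for 48 h. Daidzein served as the positive control. ALP activity was read spectrophotometrically at 405 nm. Data are mean SD, n = 6, compared with vehicle-treated cells.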

Osteoblast [2] = assay: Induction of osteogenesis in Sprague-Dawley rat calvarial osteoblasts assessed as increase in osteoblast differentiation-associated ALP level at 1 pM after 48 hrs; format: functional, cell-based; outline: as §1
Osteoblast [3] = assay: Induction of osteogenesis in Sprague-Dawley rat calvarial osteoblasts assessed as increase in osteoblast differentiation-associated ALP level at 1 uM after 48 hrs; format: functional, cell-based
Osteoblast [4] = assay: Ratio of compound to daidzein for induction of osteogenesis in Sprague-Dawley rat calvarial osteoblasts; format: functional
Osteoblast [5] = assay: Induction of mineralization in Sprague-Dawley rat calvarial osteoblasts assessed as increase of mineralized nodules formation at 10 nM after 7 days by alizarin red staining; format: functional, cell-based
Outline: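 Primary rat calvarial osteoblasts were seeded at 2 × 10³ cells per well and exposed to 10.0 nM compound for seven days. Cells were fixed and stained with alizarin red-S, and the dye was extracted and measured colorimetrically by OD. Data are mean SD, n = 4, versus vehicle.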

Rattus norvegicus [6] = assay: Estrogenic activity in ovariectomized Sprague-Dawley rat assessed as effect on uterine weight at 10 mg/kg, po qd for 3 days (reference value: 35.0 +/- 0.6); format: functional
Rattus norvegicus [7] = assay: Antiestrogenic activity in ovariectomized Sprague-Dawley rat assessed as inhibition of 17beta estradiol-induced increase in uterine weight at 10 mg/kg, po qd for 3 days; format: functional
Rattus norvegicus [8] = assay: Estrogenic activity in ovariectomized Sprague-Dawley rat assessed as effect on uterine weight at 3 mg/kg, po qd for 3 days (reference value: 35.0 +/- 0.6); format: functional
Rattus norvegicus [9] = assay: Antiestrogenic activity in ovariectomized Sprague-Dawley rat assessed as inhibition of 17beta estradiol-induced increase in uterine weight at 3 mg/kg, po qd for 3 days; format: functional
Rattus norvegicus [10] = assay: Estrogenic activity in ovariectomized Sprague-Dawley rat assessed as effect on uterine weight at 0.01 mg/kg, po qd for 3 days (reference value: 35.0 +/- 0.6); format: functional
Bone marrow cell = assay: Induction of mineralization in rat bone marrow cell assessed as increase of mineralized nodules formation at 10 nM after 18 days by alizarin red staining
Osteoblast [11] = assay: Induction of osteocalcin mRNA expression in Sprague-Dawley rat calvarial osteoblasts at 10 nM after 24 hrs by RT-PCR analysis relative to control; format: functional
Outline: (§2)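 Osteoblasts were cultured with or without 10 nM compound for 24 h. Osteocalcin and BMP-2 transcripts were quantified by real-time RT-PCR (qPCR) against vehicle control. Data are mean SEM, n = 4.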

Osteoblast [12] = assay: Induction of BMP-2 mRNA expression in Sprague-Dawley rat calvarial osteoblasts at 10 nM after 24 hrs by RT-PCR analysis relative to control; format: functional; outline: as §2

SMILES | Activity (Osteoblast [1]) | Activity (Osteoblast [2]) | Activity (Osteoblast [3]) | Ratio (Osteoblast [4]) | Activity (Osteoblast [5]) | Activity (Rattus norvegicus [6]) [mg] | Activity (Rattus norvegicus [7]) [mg] | Activity (Rattus norvegicus [8]) [mg] | Activity (Rattus norvegicus [9]) [mg] | Activity (Rattus norvegicus [10]) [mg] | Activity (Bone marrow cell) | fold change (FC) (Osteoblast [11]) | fold change (FC) (Osteoblast [12])
COc1ccc2c(=O)c(-c3ccc(OCCBr)cc3)coc2c1 | Active | inactive | Active | 100 | – | – | – | – | – | – | – | – | –
COc1ccc2c(=O)c(-c3ccc(OCC(C)C)cc3)coc2c1 | Active | inactive | Active | 100 | – | – | – | – | – | – | – | – | –
COc1ccc(-c2coc3cc(OCCN4CCCC4)ccc3c2=O)cc1 | Active | inactive | Active | 100 | Active | 31.3 | 59.3 | – | – | – | – | – | –
O=C(c1ccc(OCCN2CCCCC2)cc1)c1c(-c2ccc(O)cc2)sc2cc(O)ccc12 [RALOXIFENE] | – | – | – | – | – | – | – | 42.3 | 67 | – | – | – | –
C#C[C@]1(O)CC[C@H]2[C@@H]3CCc4cc(O)ccc4[C@H]3CC[C@@]21C [ETHINYL ESTRADIOL] | – | – | – | – | – | – | – | – | – | 82.3 | – | – | –
CCN(CC)CCOc1ccc(-c2coc3cc(OCCN(CC)CC)ccc3c2=O)cc1 | Active | inactive | Active | 100 | Active | 31.3 | 57.3 | – | – | – | Active | – | –
CCN(CC)CCOc1ccc2c(=O)c(-c3ccc(OC)cc3)coc2c1 | Active | inactive | Active | 100 | Active | 28 | 63 | – | – | – | Active | 10 | 6
